Experimental data taken from ChEMBL document CHEMBL2380266, “1,4-Benzothiazine ATP-sensitive potassium channel openers: modifications at the C-2 and C-6 positions” (J Med Chem, 2013).
The source made the active and inactive calls. No cut-off for these calls is given here.

Columns and labels:
[1] = system: Aorta; test: Vasorelaxant activity in Wistar rat endothelium-denuded aortic rings assessed as reduction of KCl-induced contraction; assay type: functional, tissue-based
In short: (§1)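 Thoracic aortic rings from male Wistar rats (250−350 g), endothelium removed. Removal confirmed by <10% relaxation to 10 μM ACh. Rings contracted with 25 mM KCl; at plateau, test agent added cumulatively in 3-fold increasing concentrations. DMSO stocks (10 mM) diluted in water. Emax given as % of KCl tone; pIC50 is the half-reduction of tone; 5−10 experiments.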

[2] = system: Aorta; test: Vasorelaxant activity in Wistar rat endothelium-denuded aortic rings assessed as reduction of KCl-induced contraction relative to control; assay type: functional; in short: as §1
[3] = species: Homo sapiens; test: Activation of ATP-sensitive potassium channel in human aortic smooth muscle cells assessed as membrane hyperpolarization at 0.1 to 100 uM by DiBAC4(3) dye-based spectrofluorimetric analysis relative to LCRK
In short: (§2)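 HASMCs grown in medium 231 with SMGS at 37 °C, 5% CO2, seeded on gelatin 24 h before use. Loaded 1 h with 2.5 μM DiBAC4(3) in HEPES buffer pH 7.4 at room temperature. Fluorescence read at ex 488 / em 520 nm before and after compound. Relative fluorescence decrease (Ft−F0)/F0 expressed as % of the 100 μM LCRK effect. pEC50 derived; six replicates.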

[4] = species: Homo sapiens; test: (§3) Activation of ATP-sensitive potassium channel in human aortic smooth muscle cells assessed as membrane hyperpolarization by DiBAC4(3) dye-based spectrofluorimetric analysis; in short: as §2
[5] = as §3; in short: as §2
[6] = system: Aorta; test: Vasorelaxant activity in Wistar rat endothelium-denuded aortic rings relative to LCRK; assay type: functional; in short: as §1
[7] = species: Homo sapiens; test: Activation of ATP-sensitive potassium channel in human aortic smooth muscle cells assessed as membrane hyperpolarization at 10 uM by DiBAC4(3) dye-based spectrofluorimetric analysis in presence of glibenclamide
In short: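 Same DiBAC4(3) setup in HASMCs (2.5 μM dye, 1 h loading, pH 7.4, ex 488 / em 520 nm). Glibenclamide was added 10 min before the test agent. Relative fluorescence decrease expressed as % of the 100 μM LCRK maximal effect; six replicates.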

[8] = system: Aorta; test: Vasorelaxant activity in Wistar rat endothelium-denuded aortic rings assessed as reduction of KCl-induced contraction in presence of glibenclamide; assay type: functional, tissue-based
In short: (§4)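 Endothelium-denuded Wistar rat aortic rings; 1 μM glibenclamide added before the 25 mM KCl contraction, then test agent added cumulatively in 3-fold increasing concentrations. Vasorelaxation expressed as % of KCl-induced tone; pIC50 from the half-reduction of tone; 5−10 experiments.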

[9] = system: Aorta; test: Vasorelaxant activity in Wistar rat endothelium-denuded aortic rings assessed as reduction of KCl-induced contraction in presence of glibenclamide relative to control; assay type: functional; in short: as §4
[10] = species: Rattus norvegicus; test: Activation of ATP-sensitive potassium channel in Wistar rat pancreatic islets assessed as reduction in high glucose-induced insulin secretion after 1 hr by radioimmunoassay
In short: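 Islets from male Wistar rats (200−250 g), collagenase isolation, cultured 24 h in RPMI (5.6 mM glucose). Batches of 10 islets preincubated 30 min in KRH pH 7.4 with 2.8 mM glucose and 1% BSA, then incubated 1 h with 2.8 or 16.7 mM glucose ± test agent at 1 to 1000 nM. Released insulin measured by RIA. At least five replicas.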

[11] = species: Rattus norvegicus; test: Activation of ATP-sensitive potassium channel in Wistar rat pancreatic islets assessed as reduction in high glucose-induced insulin secretion at 80 uM after 1 hr by radioimmunoassay
In short: (§5)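 Islets from male Wistar rats (200−250 g), isolated by collagenase duct cannulation with density-gradient purification and cultured 24 h in RPMI (5.6 mM glucose). Ten islets per well were preincubated 30 min in KRH pH 7.4 with 2.8 mM glucose and 1% BSA, then incubated 1 h with 16.7 mM glucose ± glibenclamide 1 μM. Released insulin was measured by RIA, at least five replicas.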

[12] = species: Rattus norvegicus; test: Activation of ATP-sensitive potassium channel in Wistar rat pancreatic islets assessed as reduction in high glucose-induced insulin secretion at 80 uM after 1 hr by radioimmunoassay in presence of glibenclamide; in short: as §5

CC1(C)CSc2ccc(C(F)(F)F)cc2N1C1=CCCC1=O
IC50 [1]: 66.1 nM | Emax [2]: 89%

CC1CN(C2=CCCC2=O)c2cc(C(F)(F)F)ccc2S1 (stereo not given)
Emax [3]: 106% | Activity [4]: Dose-dependent effect | EC50 [5]: 135 nM | Ratio [6]: 10 | Activity [7]: inactive | IC50 [8]: 708 nM | Emax [9]: 63% | IC50 [1]: 8.32 nM | Emax [2]: 94%

CC1(C)CN(C2=CCCC2=O)c2cc(C(F)(F)F)ccc2S1
IC50 [8]: 8.32 nM | Emax [9]: 96% | IC50 [1]: 0.0417 nM | Emax [2]: 92%

CC(C)CN(CC(C)C)S(=O)(=O)c1ccc2c(c1)N(C1=CCCC1=O)CC(C)(C)S2
IC50 [1]: 794 nM | Emax [2]: 85%

CC(=O)c1ccc2c(c1)N(C1=CCCC1=O)CC(C)(C)S2
Emax [3]: 103% | Activity [4]: Dose-dependent effect | EC50 [5]: 117 nM | Ratio [6]: 100 | Activity [7]: inactive | IC50 [8]: 56.2 nM | Emax [9]: 77% | Activity [10]: inactive | IC50 [1]: 1.45 nM | Emax [2]: 88%

Cc1ccc2c(c1)N(C1=CCCC1=O)CC(C)(C)S2
IC50 [8]: 19500 nM | Emax [9]: 78% | IC50 [1]: 933 nM | Emax [2]: 89%

CC1(C)CN(C2=CCCC2=O)c2cc(N)ccc2S1
IC50 [1]: 3980 nM | Emax [2]: 96%

CC1(C)CN(C2=CCCC2=O)c2ccccc2S1
IC50 [8]: 20900 nM | Emax [9]: 61% | IC50 [1]: 724 nM | Emax [2]: 90%

O=C1CCC=C1N1CCSc2ccc(C(F)(F)F)cc21
IC50 [8]: 23400 nM | Emax [9]: 64% | IC50 [1]: 537 nM | Emax [2]: 94%

CC1(C)Oc2ccc(C#N)cc2[C@@H](N2CCCC2=O)[C@@H]1O [LEVCROMAKALIM]
EC50 [5]: 5370 nM | Activity [7]: inactive | IC50 [8]: 2510 nM | Emax [9]: 93% | IC50 [1]: 324 nM | Emax [2]: 99%

CC(=O)Nc1ccc2c(c1)N(C1=CCCC1=O)CC(C)(C)S2
IC50 [1]: 6610 nM | Emax [2]: 97%

CCc1ccc2c(c1)N(C1=CCCC1=O)CC(C)(C)S2
Emax [3]: 98% | Activity [4]: Dose-dependent effect | EC50 [5]: 7410 nM | Activity [7]: inactive | IC50 [8]: 6460 nM | Emax [9]: 69% | Activity [10]: inactive | IC50 [1]: 155 nM | Emax [2]: 97%

CC1=Nc2ccc(Cl)cc2S(=O)(=O)N1
Activity [11]: Active | Activity [12]: inactive
